One assay relates to HepG2. The experiment in a line: Anticancer activity against human HepG2 cells assessed as cell viability after 48 hrs by MTT microcultured tetrazolium assay. It is filed as functional, cell-based. To be noted: HepG2, 48 h. The procedure, abridged: (§1)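 MTT-microcultured tetrazolium viability read-out in MCF-7 and HepG2 cells exposed to test samples. Surviving fraction was plotted against drug concentration to give survival curves, and IC50 was taken from these curves.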

The next assay deals with MCF7. The experiment in a line: Anticancer activity against human MCF7 cells assessed as cell viability after 48 hrs by MTT microcultured tetrazolium assay. It is filed as functional, cell-based. To be noted: MCF7, 48 h. The procedure, abridged: as §1
The subject of a further assay is Candida albicans. The experiment in a line: Antifungal activity against Candida albicans MTCC 183 at 150 ug/ml after 48 hrs by agar well diffusion method. It is filed as functional. The following applies: MTCC 183, 48 h, read-out: IZ. In short, it runs like this: (§2)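 Antifungal screen by agar well diffusion against C. albicans, C. glabrata, A. niger and A. parasiticus. Clotrimazole was the standard drug. Activity was recorded as zone of inhibition (ZOI, mm).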

Another assay deals with Streptococcus pyogenes. The assay is described as follows: Antibacterial activity against Streptococcus pyogenes MTCC 1926 at 150 ug/ml after 24 hrs by agar well diffusion assay. It is filed as functional. The following applies: MTCC 1926, 24 h, read-out: IZ. The procedure, abridged:
(§3)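 Agar well diffusion screen against the two Gram-positive strains (S. aureus, S. pyogenes) and the two Gram-negative strains (P. aeruginosa, K. pneumoniae). Streptomycin was the reference drug. Activity was read as zone of inhibition (mm).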

In another assay the test system is Klebsiella pneumoniae. The assay is described as follows: Antibacterial activity against Klebsiella pneumoniae MTCC 109 at 150 ug/ml after 24 hrs by agar well diffusion assay. To be noted: MTCC 109, 24 h, read-out: IZ. Type of assay: functional. The procedure, abridged: as §3
For a further assay, the system named is Aspergillus niger. The assay is described as follows: Antifungal activity against Aspergillus niger MTCC 282 at 150 ug/ml after 48 hrs by agar well diffusion method. Type of assay: functional. The following applies: MTCC 282, 48 h, read-out: IZ. The procedure, abridged:
as §2

The next assay has as its system Pseudomonas aeruginosa. The assay is described as follows: Antibacterial activity against Pseudomonas aeruginosa MTCC 4673 at 150 ug/ml after 24 hrs by agar well diffusion assay. Type of assay: functional. The following applies: MTCC 4673, 24 h, read-out: IZ. The procedure, abridged:
as §3

A further assay deals with Aspergillus parasiticus. The assay is described as follows: Antifungal activity against Aspergillus parasiticus MTCC 8850 at 150 ug/ml after 48 hrs by agar well diffusion method. It is filed as functional. To be noted: MTCC 8850, 48 h, read-out: IZ. The procedure, abridged: as §2
In the next assay the test system is Nakaseomyces glabratus. The experiment in a line: Antifungal activity against Candida glabrata MTCC3019 at 150 ug/ml after 48 hrs by agar well diffusion method. It is filed as functional. The following applies: MTCC3019, 48 h, read-out: IZ. The procedure, abridged:
as §2

Another assay relates to Staphylococcus aureus. The assay is described as follows: Antibacterial activity against Staphylococcus aureus MTCC 96 at 150 ug/ml after 24 hrs by agar well diffusion assay. It is filed as functional. To be noted: MTCC 96, 24 h, read-out: IZ. The procedure, abridged: as §3

As for `COc1ccc2c(c1)CCC1=C2N=c2s/c(=C\c3c[nH]c4ccc(Br)cc34)c(=O)n2C1c1ccc(F)cc1` (stereo unspecified), the IC50 came to 22.1 µM in the assay with HepG2 and 8.96 µM in the assay on MCF7. In addition, the zone of inhibition at 150 µg/mL in the assay with Candida albicans came to 8 mm; in the assay with Streptococcus pyogenes it was 8 mm; with Klebsiella pneumoniae, 18 mm; in the assay on Aspergillus niger, 8 mm; in the assay on Pseudomonas aeruginosa, 22 mm; in the assay on Aspergillus parasiticus, 8 mm. The values for the zone of inhibition at 150 µg/mL in the assay on Nakaseomyces glabratus and in the assay with Staphylococcus aureus were 10 mm and 22 mm, respectively.

Take `COc1ccc(C2C3=C(N=c4s/c(=C\c5c(C)[nH]c6ccccc56)c(=O)n42)c2ccc(OC)cc2CC3)cc1` (stereo unspecified): the IC50 was more than 200 µM with HepG2 and 112 µM in the assay with MCF7. For the same molecule, the zone of inhibition at 150 µg/mL in the assay on Candida albicans is 8 mm; in the assay on Streptococcus pyogenes, 8 mm; in the assay on Klebsiella pneumoniae, 8 mm; with Aspergillus niger it was 8 mm; in the assay on Pseudomonas aeruginosa, 8 mm; in the assay on Aspergillus parasiticus, 10 mm. For the same molecule, the zone of inhibition at 150 µg/mL in the assay with Nakaseomyces glabratus and in the assay on Staphylococcus aureus was 8 mm throughout.

Take `COc1ccc2c(c1)CCC1=C2N=c2s/c(=C\c3c[nH]c4ccc(Br)cc34)c(=O)n2C1c1cccc([N+](=O)[O-])c1` (stereo unspecified): the IC50 in the assay on HepG2 and in the assay with MCF7 was more than 200 µM each time. Also, the zone of inhibition at 150 µg/mL is 8 mm in the assay with Candida albicans; 16 mm in the assay on Streptococcus pyogenes; 17 mm in the assay on Klebsiella pneumoniae; 10 mm with Aspergillus niger; 8 mm in the assay on Pseudomonas aeruginosa; 10 mm with Aspergillus parasiticus. For the same molecule, the zone of inhibition at 150 µg/mL was 8 mm with Nakaseomyces glabratus and 19 mm in the assay on Staphylococcus aureus.

On to `COc1ccc2c(c1)CCC1=C2N=c2s/c(=C\c3c(C)[nH]c4ccccc34)c(=O)n2C1c1ccc(F)cc1` (stereo unspecified), for which the IC50 amounted to 73.8 µM in the assay with HepG2 and 82.4 µM in the assay with MCF7. Moreover, the zone of inhibition at 150 µg/mL in the assay with Candida albicans was found to be 8 mm; with Streptococcus pyogenes, 8 mm; in the assay with Klebsiella pneumoniae it was 16 mm; in the assay with Aspergillus niger, 12 mm; with Pseudomonas aeruginosa it was 13 mm; in the assay on Aspergillus parasiticus it was 8 mm. Besides, the zone of inhibition at 150 µg/mL in the assay on Nakaseomyces glabratus worked out at 8 mm; in the assay with Staphylococcus aureus it was 13 mm.

In the case of `COc1ccc2c(c1)CCC1=C2N=c2s/c(=C\c3c[nH]c4ccccc34)c(=O)n2C1c1ccc(F)cc1` (stereo unspecified), the IC50 with HepG2 amounted to 25.8 µM; with MCF7 it was 67.3 µM. For the same molecule, the zone of inhibition at 150 µg/mL with Candida albicans worked out at 8 mm; in the assay with Streptococcus pyogenes it was 8 mm; in the assay with Klebsiella pneumoniae, 17 mm; in the assay on Aspergillus niger, 10 mm; in the assay on Pseudomonas aeruginosa, 21 mm; in the assay with Aspergillus parasiticus, 10 mm. For the same molecule, the zone of inhibition at 150 µg/mL in the assay on Nakaseomyces glabratus is 8 mm; in the assay with Staphylococcus aureus it was 21 mm.

As to `COc1ccc2[nH]cc(/C=c3\sc4n(c3=O)C(c3ccc(Cl)cc3)C3=C(N=4)c4ccccc4CC3)c2c1` (stereo unspecified), the IC50 in the assay on HepG2 was found to be 27.7 µM; in the assay with MCF7, 20.7 µM. For the same molecule, the zone of inhibition at 150 µg/mL was 15 mm with Candida albicans; 8 mm in the assay on Streptococcus pyogenes; 8 mm in the assay with Klebsiella pneumoniae; 18 mm with Aspergillus niger; 14 mm in the assay with Pseudomonas aeruginosa; 18 mm with Aspergillus parasiticus. Besides, the zone of inhibition at 150 µg/mL with Nakaseomyces glabratus is 16 mm; with Staphylococcus aureus, 14 mm.

Regarding `Cc1[nH]c2ccccc2c1/C=c1\sc2n(c1=O)C(c1ccc(Cl)cc1)C1=C(N=2)c2ccccc2CC1` (stereo unspecified), the IC50 in the assay with HepG2 came out at 69.8 µM; in the assay with MCF7, 166 µM. The zone of inhibition at 150 µg/mL in the assay on Candida albicans was found to be 16 mm; with Streptococcus pyogenes, 8 mm; in the assay with Klebsiella pneumoniae, 8 mm; in the assay on Aspergillus niger it was 14 mm; in the assay on Pseudomonas aeruginosa, 17 mm; with Aspergillus parasiticus it was 14 mm. Also, the zone of inhibition at 150 µg/mL in the assay with Nakaseomyces glabratus amounted to 19 mm; in the assay on Staphylococcus aureus it was 13 mm.

For the molecule `COc1ccc2c(c1)CCC1=C2N=c2s/c(=C\c3c[nH]c4ccc(OC)cc34)c(=O)n2C1c1ccc(F)cc1` (stereo unspecified), the values for the IC50 in the assay with HepG2 and with MCF7 were 86.8 µM and 193 µM, respectively. The zone of inhibition at 150 µg/mL with Candida albicans was determined as 8 mm; with Streptococcus pyogenes it was 8 mm; in the assay on Klebsiella pneumoniae, 15 mm; in the assay on Aspergillus niger, 10 mm; in the assay on Pseudomonas aeruginosa, 8 mm; with Aspergillus parasiticus it was 10 mm. Also, the figures for the zone of inhibition at 150 µg/mL in the assay on Nakaseomyces glabratus and in the assay with Staphylococcus aureus were 10 mm and 8 mm, respectively.

With `O=c1/c(=C/c2c[nH]c3ccc(Br)cc23)sc2n1C(c1ccc(Cl)cc1)C1=C(N=2)c2ccccc2CC1` (stereo unspecified), the figures for the IC50 in the assay on HepG2 and in the assay with MCF7 were 13.7 µM and 18.9 µM, respectively. Besides, the zone of inhibition at 150 µg/mL in the assay on Candida albicans amounted to 8 mm; in the assay on Streptococcus pyogenes it was 8 mm; in the assay with Klebsiella pneumoniae, 8 mm; in the assay with Aspergillus niger it was 8 mm; with Pseudomonas aeruginosa it was 15 mm; in the assay on Aspergillus parasiticus, 8 mm. The values for the zone of inhibition at 150 µg/mL in the assay with Nakaseomyces glabratus and in the assay with Staphylococcus aureus were 10 mm and 13 mm, respectively.

`COc1ccc2c(c1)CCC1=C2N=c2s/c(=C\c3c[nH]c4ccc(C)cc34)c(=O)n2C1c1cccc([N+](=O)[O-])c1` (stereo unspecified): the IC50 in the assay on HepG2 is 51.6 µM; in the assay with MCF7 it was more than 200 µM. Besides, the zone of inhibition at 150 µg/mL is 8 mm with Candida albicans; 17 mm with Streptococcus pyogenes; 17 mm in the assay with Klebsiella pneumoniae; 8 mm in the assay with Aspergillus niger; 8 mm in the assay with Pseudomonas aeruginosa; 8 mm with Aspergillus parasiticus. For the same molecule, the zone of inhibition at 150 µg/mL with Nakaseomyces glabratus came to 12 mm; in the assay on Staphylococcus aureus, 17 mm.

`COc1ccc2c(c1)CCC1=C2N=c2s/c(=C\c3c[nH]c4ccccc34)c(=O)n2C1c1cccc([N+](=O)[O-])c1` (stereo unspecified): the IC50 was 70.3 µM with HepG2 and more than 200 µM with MCF7. Moreover, the zone of inhibition at 150 µg/mL was found to be 8 mm with Candida albicans; 8 mm in the assay with Streptococcus pyogenes; 8 mm in the assay with Klebsiella pneumoniae; 12 mm in the assay with Aspergillus niger; 8 mm with Pseudomonas aeruginosa; 8 mm in the assay on Aspergillus parasiticus. The zone of inhibition at 150 µg/mL in the assay with Nakaseomyces glabratus and in the assay on Staphylococcus aureus was 8 mm in each case.

Consider `COc1cccc2c1C(=O)c1c(O)c3c(c(O)c1C2=O)C[C@@](O)(C(=O)CO)C[C@@H]3O[C@H]1C[C@H](N)[C@H](O)[C@H](C)O1` [DOXORUBICIN], for which, in the assay with HepG2, the IC50 came out at 1.1 µM.

With `O=c1/c(=C/c2c[nH]c3ccccc23)sc2n1C(c1ccc(Cl)cc1)C1=C(N=2)c2ccccc2CC1` (stereo unspecified), the results for the IC50 in the assay with HepG2 and with MCF7 were 16.3 µM and 42.8 µM, respectively. Moreover, the zone of inhibition at 150 µg/mL is 8 mm with Candida albicans; 8 mm in the assay on Streptococcus pyogenes; 8 mm with Klebsiella pneumoniae; 12 mm with Aspergillus niger; 18 mm with Pseudomonas aeruginosa; 12 mm in the assay with Aspergillus parasiticus. For the same molecule, the zone of inhibition at 150 µg/mL in the assay on Nakaseomyces glabratus and with Staphylococcus aureus was 12 mm throughout.

In the case of `COc1ccc2c(c1)CCC1=C2N=c2s/c(=C\c3c[nH]c4ccc(Br)cc34)c(=O)n2C1c1ccc(Cl)cc1` (stereo unspecified), the IC50 was 11.6 µM in the assay on HepG2 and 2.59 µM in the assay with MCF7. Also, the zone of inhibition at 150 µg/mL is 8 mm with Candida albicans; 8 mm in the assay with Streptococcus pyogenes; 8 mm with Klebsiella pneumoniae; 10 mm in the assay on Aspergillus niger; 8 mm with Pseudomonas aeruginosa; 10 mm in the assay on Aspergillus parasiticus. The values for the zone of inhibition at 150 µg/mL with Nakaseomyces glabratus and in the assay on Staphylococcus aureus were 10 mm and 8 mm, respectively.

As for `COc1ccc(C2C3=C(N=c4s/c(=C\c5c[nH]c6ccc(Br)cc56)c(=O)n42)c2ccc(OC)cc2CC3)cc1` (stereo unspecified), the IC50 with HepG2 turned out to be 8.6 µM; in the assay on MCF7 it was 7.72 µM. Further, the zone of inhibition at 150 µg/mL amounted to 8 mm in the assay with Candida albicans; 8 mm in the assay with Streptococcus pyogenes; 8 mm in the assay with Klebsiella pneumoniae; 8 mm in the assay with Aspergillus niger; 8 mm in the assay with Pseudomonas aeruginosa; 10 mm in the assay with Aspergillus parasiticus. Besides, the zone of inhibition at 150 µg/mL amounted to 12 mm in the assay with Nakaseomyces glabratus and 8 mm in the assay with Staphylococcus aureus.

For the molecule `COc1ccc(C2C3=C(N=c4s/c(=C\c5c[nH]c6ccc(OC)cc56)c(=O)n42)c2ccc(OC)cc2CC3)cc1` (stereo unspecified), the IC50 in the assay on HepG2 was found to be 57.5 µM; in the assay on MCF7 it was 30.6 µM. Further, the zone of inhibition at 150 µg/mL amounted to 8 mm in the assay on Candida albicans; 8 mm in the assay on Streptococcus pyogenes; 8 mm in the assay on Klebsiella pneumoniae; 14 mm in the assay on Aspergillus niger; 8 mm in the assay with Pseudomonas aeruginosa; 10 mm in the assay with Aspergillus parasiticus. Moreover, the zone of inhibition at 150 µg/mL in the assay on Nakaseomyces glabratus and in the assay on Staphylococcus aureus was 8 mm throughout.

The record behind these values is ChEMBL document CHEMBL3352152, “Indolylmethylene benzo[h]thiazolo[2,3-b]quinazolinones: synthesis, characterization and evaluation of anticancer and antimicrobial activities” (Bioorg Med Chem Lett, 2014).
